Legend:
SK-BR-3 [1] = test: Cell cycle arrest in human SK-BR-3 cells assessed as accumulation at G1 phase at 0.25 uM after 6 hrs using propidium iodide staining by FACS analysis; assay type: functional
How it was run: (§1)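 SKBR-3 cells in RPMI1640 with 10% heat-inactivated FBS at 37 °C and 5% CO₂ were treated for the stated times. Cells were fixed overnight in 70% EtOH at −20 °C, then stained with propidium iodide buffer (38 mM sodium citrate pH 7.5, 69 µM PI, 120 µg/mL RNase A) for 15 min at room temperature in the dark. Up to 1×10⁴ gated cells were analyzed by flow cytometry, giving percent distribution per phase.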

PC-3 = test: Growth inhibition of human PC3 cells after 48 hrs by SRB assay; assay type: functional
[2] = Terminal half life in Sprague-Dawley rat at 20 mg/kg, ip; assay type: ADME, organism-based; design: dose 20 mg/kg, route intraperitoneal; conditions: in vivo, read-out: beta t1/2 (converted)
How it was run: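 Male Sprague–Dawley rats (300–350 g, n=3), fasted overnight with water allowed. Single 20 mg/kg i.p. dose in PBS with 0.1% Tween80 and 20% DMSO. Blood taken from saphenous and femoral veins into heparinized tubes at 0, 0.25, 0.5, 1, 2, 4, 8 and 24 h. Plasma quantified by LC-MS/MS (MRM, 483.3→404.3) after tert-butyl methyl ether/hexane extraction. Parameters derived non-compartmentally.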

CCRF-CEM = test: Growth inhibition of human CCRF-CEM cells after 48 hrs by SRB assay; assay type: functional
HT-29 = test: Cytotoxicity against human HT-29 cells after 48 hrs by MTT assay; assay type: functional, cell-based; conditions: HT-29, 48 h
How it was run: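 HT29 cells (ATCC) kept in RPMI1640 with 10% heat-inactivated FBS, L-glutamine and pyruvate at 37 °C, 5% CO2. Cells plated 24 h, then exposed 48 h to graded compound concentrations in DMSO (0.1% final) beside vehicle controls. Incubated 2 h with 0.5 mg/ml MTT, formazan dissolved in DMSO, A570 read. Six replicates; IC50 from viability.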

RPMI-8226 = test: Growth inhibition of human RPMI8226 cells after 48 hrs by SRB assay; assay type: functional
SK-BR-3 [3] = test: Cell cycle arrest in human SK-BR-3 cells assessed as accumulation at G1 phase at 0.10 uM after 6 hrs using propidium iodide staining by FACS analysis; assay type: functional; how it was run: as §1
SK-BR-3 [4] = test: Cell cycle arrest in human SK-BR-3 cells assessed as accumulation at G1 phase at 0.25 uM after 12 hrs using propidium iodide staining by FACS analysis; assay type: functional; how it was run: as §1
SK-BR-3 [5] = test: Cell cycle arrest in human SK-BR-3 cells assessed as accumulation at S phase at 5 uM after 6 hrs using propidium iodide staining by FACS analysis; assay type: functional
SK-BR-3 [6] = test: Cell cycle arrest in human SK-BR-3 cells assessed as accumulation at Sub-G1 phase at 0.25 uM after 6 hrs using propidium iodide staining by FACS analysis; assay type: functional
SK-BR-3 [7] = test: Cell cycle arrest in human SK-BR-3 cells assessed as accumulation at Sub-G1 phase at 5 uM after 6 hrs using propidium iodide staining by FACS analysis; assay type: functional
SK-BR-3 [8] = test: Cell cycle arrest in human SK-BR-3 cells assessed as accumulation at Sub-G1 phase at 0.25 uM after 12 hrs using propidium iodide staining by FACS analysis; assay type: functional
SNB-75 = test: Growth inhibition of human SNB75 cells after 48 hrs by SRB assay; assay type: functional
NCI-H460 = test: Growth inhibition of human NCI-H460 cells after 48 hrs by SRB assay; assay type: functional
SNB-19 = test: Growth inhibition of human SNB19 cells after 48 hrs by SRB assay; assay type: functional
SK-BR-3 [9] = test: Cell cycle arrest in human SK-BR-3 cells assessed as accumulation at Sub-G1 phase at 0.10 uM after 12 hrs using propidium iodide staining by FACS analysis; assay type: functional
SK-BR-3 [10] = test: Cell cycle arrest in human SK-BR-3 cells assessed as accumulation at G1 phase at 5 uM after 12 hrs using propidium iodide staining by FACS analysis; assay type: functional; how it was run: as §1
SK-BR-3 [11] = test: Cell cycle arrest in human SK-BR-3 cells assessed as accumulation at G1 phase at 0.50 uM after 18 hrs using propidium iodide staining by FACS analysis; assay type: functional; how it was run: as §1
SK-BR-3 [12] = test: Cell cycle arrest in human SK-BR-3 cells assessed as accumulation at G2/M phase at 0.50 uM after 18 hrs using propidium iodide staining by FACS analysis; assay type: functional; how it was run: as §1
RXF 393 = test: Growth inhibition of human RXF393 cells after 48 hrs by SRB assay; assay type: functional
SK-BR-3 [13] = test: Cell cycle arrest in human SK-BR-3 cells assessed as accumulation at S phase at 0.10 uM after 24 hrs using propidium iodide staining by FACS analysis; assay type: functional; how it was run: as §1
SK-BR-3 [14] = test: Cell cycle arrest in human SK-BR-3 cells assessed as accumulation at S phase at 0.50 uM after 18 hrs using propidium iodide staining by FACS analysis; assay type: functional
Malme-3M = test: Growth inhibition of human MALME-3M cells after 48 hrs by SRB assay; assay type: functional
[15] = Apparent volume of distribution during terminal phase in Sprague-Dawley rat at 20 mg/kg, ip; assay type: ADME, organism-based; design: dose 20 mg/kg, route intraperitoneal; conditions: in vivo, read-out: Vz/F
How it was run: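 Male Sprague–Dawley rats (300–350 g), n=3, fasted overnight with water available, given a single 20 mg/kg i.p. dose in PBS with 0.1% Tween80 and 20% DMSO. Blood drawn into heparinized tubes at 0, 0.25, 0.5, 1, 2, 4, 8 and 24 h. Plasma measured by LC-MS/MS against an internal standard. Parameters from non-compartmental analysis.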

UACC-257 = test: Growth inhibition of human UACC257 cells after 48 hrs by SRB assay; assay type: functional
SK-BR-3 [16] = test: Cell cycle arrest in human SK-BR-3 cells assessed as accumulation at S phase at 0.10 uM after 6 hrs using propidium iodide staining by FACS analysis; assay type: functional; how it was run: as §1
BT-549 = test: Growth inhibition of human BT549 cells after 48 hrs by SRB assay; assay type: functional
SK-BR-3 [17] = test: Cell cycle arrest in human SK-BR-3 cells assessed as accumulation at Sub-G1 phase at 5 uM after 18 hrs using propidium iodide staining by FACS analysis; assay type: functional
SN12C = test: Growth inhibition of human SN12C cells after 48 hrs by SRB assay; assay type: functional
[18] = read-out: LC50 (the source's name)

In the case of Cc1ccc(C)c(COc2cc(NC(=O)c3ccc4c(c3)OCO4)ccc2N(C)S(C)(=O)=O)c1, the Activity (SK-BR-3 [1]) is reported as 72.21%, the “growth inhibition (GI)” value (PC-3) is reported as “Dose-dependent effect” and the GI50 (PC-3; PC-3, 48 h) is reported as 67.7 nM. The TGI (PC-3; PC-3, 48 h) was > 100000 nM, the half-life [2] was 3.12 h and the GI50 (CCRF-CEM) was 48.5 nM. The TGI (CCRF-CEM) was > 100000 nM, the “growth inhibition (GI)” value (CCRF-CEM) was “Dose-dependent effect” and the CC50 (CCRF-CEM; [18]) was > 100000 nM. For the same compound, the IC50 (HT-29) was 460 nM, the “growth inhibition (GI)” value (RPMI-8226) was “Dose-dependent effect” and the GI50 (RPMI-8226; RPMI-8226, 48 h) was 290 nM. The CC50 (RPMI-8226; RPMI-8226, 48 h, read-out: LC50 (the source's name)) was > 100000 nM, the Activity (SK-BR-3 [3]) was 71.43% and the Activity (SK-BR-3 [4]) was 73.62%. The Activity (SK-BR-3 [5]) was 14.61%, the Activity (SK-BR-3 [6]) was 3.49% and the Activity (SK-BR-3 [7]) was 3.42%. The Activity (SK-BR-3 [8]) was 6.85%, the “growth inhibition (GI)” value (SNB-75) was “Dose-dependent effect” and the GI50 (SNB-75; SNB-75, 48 h) was 266 nM. For the same compound, the CC50 (SNB-75; SNB-75, 48 h, read-out: LC50 (the source's name)) was > 100000 nM, the “growth inhibition (GI)” value (NCI-H460) was “Dose-dependent effect” and the GI50 (NCI-H460; NCI-H460, 48 h) was 184 nM. The TGI (NCI-H460; NCI-H460, 48 h) was 744 nM, the CC50 (NCI-H460; NCI-H460, 48 h, read-out: LC50 (the source's name)) was > 100000 nM and the “growth inhibition (GI)” value (SNB-19) was “Dose-dependent effect”. For the same compound, the GI50 (SNB-19; SNB-19, 48 h) was 537 nM, the TGI (SNB-19; SNB-19, 48 h) was > 100000 nM and the CC50 (SNB-19; SNB-19, 48 h, read-out: LC50 (the source's name)) was > 100000 nM. It also gave an Activity (SK-BR-3 [9]) of 5.27%, an Activity (SK-BR-3 [10]) of 63.71% and an Activity (SK-BR-3 [11]) of 61.19%. For the same compound, the Activity (SK-BR-3 [12]) was 22.27%, the “growth inhibition (GI)” value (RXF 393) was “Dose-dependent effect” and the GI50 (RXF 393; RXF 393, 48 h) was 128 nM. For the same compound, the TGI (RXF 393; RXF 393, 48 h) was 403 nM, the Activity (SK-BR-3 [13]) was 8.91% and the Activity (SK-BR-3 [14]) was 7.28%. For the same compound, the GI50 (Malme-3M) was 229 nM, the TGI (Malme-3M) was > 100000 nM and the “growth inhibition (GI)” value (Malme-3M) was “Dose-dependent effect”. For the same compound, the CC50 (Malme-3M; [18]) was > 100000 nM, the Vd/F [15] was 2.16 L/kg and the “growth inhibition (GI)” value (UACC-257) was “Dose-dependent effect”. For the same compound, the GI50 (UACC-257; UACC-257, 48 h) was 144 nM, the TGI (UACC-257; UACC-257, 48 h) was > 100000 nM and the CC50 (UACC-257; UACC-257, 48 h, read-out: LC50 (the source's name)) was > 100000 nM. The Activity (SK-BR-3 [16]) was 15.84%, the “growth inhibition (GI)” value (BT-549) was “Dose-dependent effect” and the GI50 (BT-549; BT-549, 48 h) was 656 nM. The TGI (BT-549; BT-549, 48 h) was > 100000 nM, the CC50 (BT-549; BT-549, 48 h, read-out: LC50 (the source's name)) was > 100000 nM and the Activity (SK-BR-3 [17]) was 8.31%. The GI50 (SN12C) was 472 nM, the TGI (SN12C) was > 100000 nM and the “growth inhibition (GI)” value (SN12C) was “Dose-dependent effect”. The CC50 (SN12C; [18]) was > 100000 nM.

Source: ChEMBL document CHEMBL1932938, “From COX-2 inhibitor nimesulide to potent anti-cancer agent: synthesis, in vitro, in vivo and pharmacokinetic evaluation” (Eur J Med Chem, 2012)
